Results from ChEMBL document CHEMBL1795332, “Renin inhibitors for the treatment of hypertension: design and optimization of a novel series of pyridone-substituted piperidines” (Bioorg Med Chem Lett, 2011).

Columns and labels:
Renin [1] = target: T1, Renin (Homo sapiens, UniProt P00797); assay: Inhibition of human recombinant renin using Q-FRET substrate after 3 hrs by fluorescence assay
T1 sequence (P00797 whole entry): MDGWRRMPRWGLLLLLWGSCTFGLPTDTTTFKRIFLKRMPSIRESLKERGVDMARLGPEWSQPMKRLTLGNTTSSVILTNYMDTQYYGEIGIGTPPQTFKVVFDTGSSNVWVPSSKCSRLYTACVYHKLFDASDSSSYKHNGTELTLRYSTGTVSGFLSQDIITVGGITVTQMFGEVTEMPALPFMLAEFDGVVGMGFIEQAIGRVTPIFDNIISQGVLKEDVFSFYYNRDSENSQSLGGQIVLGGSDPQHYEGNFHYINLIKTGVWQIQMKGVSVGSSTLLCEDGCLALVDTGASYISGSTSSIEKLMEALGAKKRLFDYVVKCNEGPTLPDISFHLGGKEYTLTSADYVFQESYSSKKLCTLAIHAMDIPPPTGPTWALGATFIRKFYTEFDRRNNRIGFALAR

[2] = target: Voltage-gated inwardly rectifying potassium channel KCNH2 (Homo sapiens, UniProt Q12809); assay: Inhibition of human ERG
Voltage-gated inwardly rectifying potassium channel KCNH2, sequence (Q12809 whole entry): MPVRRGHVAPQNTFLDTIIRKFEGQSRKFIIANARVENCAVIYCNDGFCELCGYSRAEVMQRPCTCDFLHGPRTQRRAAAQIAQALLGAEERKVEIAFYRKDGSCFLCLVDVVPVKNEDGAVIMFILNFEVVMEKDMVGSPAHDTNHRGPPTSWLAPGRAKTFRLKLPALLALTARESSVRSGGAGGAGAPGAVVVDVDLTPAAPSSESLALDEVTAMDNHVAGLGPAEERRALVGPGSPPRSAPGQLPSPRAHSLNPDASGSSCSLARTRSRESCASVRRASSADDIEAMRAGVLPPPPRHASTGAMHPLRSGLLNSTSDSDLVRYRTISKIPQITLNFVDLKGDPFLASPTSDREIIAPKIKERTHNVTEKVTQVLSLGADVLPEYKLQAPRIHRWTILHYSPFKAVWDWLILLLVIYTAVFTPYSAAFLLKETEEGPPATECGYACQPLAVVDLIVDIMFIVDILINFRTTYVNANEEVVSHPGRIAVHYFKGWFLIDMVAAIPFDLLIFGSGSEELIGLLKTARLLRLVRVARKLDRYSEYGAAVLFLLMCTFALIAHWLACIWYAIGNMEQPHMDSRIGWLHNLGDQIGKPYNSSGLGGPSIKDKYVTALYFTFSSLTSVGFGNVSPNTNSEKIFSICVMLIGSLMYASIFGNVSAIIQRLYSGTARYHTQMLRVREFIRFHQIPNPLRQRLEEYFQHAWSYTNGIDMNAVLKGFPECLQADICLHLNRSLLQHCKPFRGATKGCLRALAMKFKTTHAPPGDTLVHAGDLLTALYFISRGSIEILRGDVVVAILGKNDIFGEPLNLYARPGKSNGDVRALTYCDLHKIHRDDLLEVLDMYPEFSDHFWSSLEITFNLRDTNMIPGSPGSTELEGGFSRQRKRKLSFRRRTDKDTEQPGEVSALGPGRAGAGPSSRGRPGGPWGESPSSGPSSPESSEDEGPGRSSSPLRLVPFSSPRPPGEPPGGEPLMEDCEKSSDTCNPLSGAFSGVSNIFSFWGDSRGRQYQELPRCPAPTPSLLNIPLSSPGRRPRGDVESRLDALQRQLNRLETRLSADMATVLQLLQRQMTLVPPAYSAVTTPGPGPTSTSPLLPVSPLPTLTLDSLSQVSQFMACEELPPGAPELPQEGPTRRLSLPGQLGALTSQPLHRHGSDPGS

Renin [3] = target: T1, Renin; assay: Inhibition of renin in human plasma using Q-FRET substrate pretreated for 10 mins before substrate addition measured after 1 hr
CYP3A4 [4] = target: T2, CYP3A4 (Homo sapiens, UniProt P08684); assay: Time dependent inhibition of CYP3A4 assessed as conversion of testosterone to 6-beta-hydroxytestosterone at 10 uM relative to control; assay type: ADME; conditions: probe testosterone
T2 sequence (P08684 whole entry): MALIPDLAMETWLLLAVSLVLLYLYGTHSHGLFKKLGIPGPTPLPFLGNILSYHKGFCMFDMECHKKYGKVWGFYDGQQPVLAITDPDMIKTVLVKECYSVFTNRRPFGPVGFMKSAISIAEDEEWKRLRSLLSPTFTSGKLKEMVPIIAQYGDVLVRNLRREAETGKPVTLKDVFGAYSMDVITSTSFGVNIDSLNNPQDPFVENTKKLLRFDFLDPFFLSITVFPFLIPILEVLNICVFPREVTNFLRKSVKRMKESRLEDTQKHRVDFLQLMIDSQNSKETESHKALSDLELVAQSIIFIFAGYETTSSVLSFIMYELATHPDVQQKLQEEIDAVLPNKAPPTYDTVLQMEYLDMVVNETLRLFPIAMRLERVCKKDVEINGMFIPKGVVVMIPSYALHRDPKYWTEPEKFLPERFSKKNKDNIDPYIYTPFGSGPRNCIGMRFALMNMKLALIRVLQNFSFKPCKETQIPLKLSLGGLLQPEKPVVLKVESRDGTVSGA
Summary of the method: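 Rate of CYP3A4 conversion of testosterone (250 μM) to 6-β-hydroxytestosterone measured before and after a 30 min incubation with compound at 10 μM (in DMSO). Difference expressed as % loss.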

[5] = Oral bioavailability in Sprague-Dawley rat at 20 mg/kg; assay type: ADME, organism-based; conditions: in vivo
CYP3A4 [6] = target: T2, CYP3A4; assay: Reversible inhibition of CYP3A4 assessed as conversion of testosterone to 6-beta-hydroxytestosterone at 10 uM relative to control; assay type: ADME; conditions: probe testosterone
[7] = Oral bioavailability in Sprague-Dawley rat at 30 mg/kg; assay type: ADME, organism-based; conditions: in vivo

SMILES | IC50 (Renin [1]) | Ki [2] | IC50 (Renin [3]) | inhibition at 10 µM (CYP3A4 [4]) | bioavailability [5] | activity % at 10 µM (CYP3A4 [6]) | bioavailability [7]
COC(=O)NCCc1cc(Cl)c(Cl)c(CN(C(=O)[C@H]2CNCC[C@@H]2c2ccn(C)c(=O)c2)C2CC2)c1 | 61 nM | 15000 nM | 210 nM | 56% | 1% | 45% | –
CCn1ccc([C@H]2CCNC[C@@H]2C(=O)N(Cc2cc(CCCOC)cc(OCCOC)c2)C2CC2)cc1=O | 200 nM | > 29000 nM | 460 nM | 5% | 1% | 70% | –
COCCCc1cc(CN(C(=O)[C@H]2CNCC[C@@H]2c2cc(=O)n(C)c3cc(Cl)ccc23)C2CC2)cc(OCCOC)c1 | 2 nM | – | 8 nM | 4% | 20% | – | –
Cn1ccc([C@H]2CCNC[C@@H]2C(=O)N(Cc2cc(CCC#N)cc(Cl)c2Cl)C2CC2)cc1=O | 8.5 nM | 17000 nM | 17 nM | 15% | 8% | 52% | –
COCCCc1cc(CN(C(=O)[C@H]2CNCC[C@@H]2c2ccn(C)c(=O)c2)C2CC2)c2ccccc2n1 | 1.4 nM | > 29000 nM | 3 nM | 13% | 1% | 95% | –
Cn1ccc([C@H]2CCNC[C@@H]2C(=O)N(Cc2cccc(Cl)c2Cl)C2CC2)cc1=O | 20 nM | 13000 nM | 42 nM | 37% | 23% | 61% | –
COCCCc1cc(CN(C(=O)[C@H]2CNCC[C@@H]2c2cc(=O)n(C)c3ccccc23)C2CC2)cc(OCCOC)c1 | 13 nM | 28000 nM | 39 nM | 5% | 1% | 100% | –
COCCCc1cc(CN(C(=O)[C@H]2CNCC[C@@H]2c2ccc(OCCOc3c(Cl)cc(C)cc3Cl)cc2)C2CC2)cc(OCCOC)c1 | – | 800 nM | – | 27% | 27% | 9% | –
COCCCc1cc(CN(C(=O)[C@H]2CNCC[C@@H]2c2ccn(C)c(=O)c2)C2CC2)cc(OCCOC)c1 | – | > 29000 nM | – | 0% | 3% | 78% | –
COCCNc1cc(Cl)c(Cl)c(CN(C(=O)[C@H]2CNCC[C@@H]2c2ccn(C)c(=O)c2)C2CC2)c1 | 7.1 nM | 18000 nM | 26 nM | 0% | 1% | 71% | –
COCCCc1cc(CN(C(=O)[C@H]2CNCC[C@@H]2c2ccn(C)c(=O)c2)C2CC2)cc(-c2ccccc2)c1 | 18 nM | – | 81 nM | 0% | 8% | 23% | –
COCCc1cc(Cl)c(Cl)c(CN(C(=O)[C@H]2CNCC[C@@H]2c2ccn(C)c(=O)c2)C2CC2)c1 | 0.6 nM | 11000 nM | 2.2 nM | 23% | 18% | 68% | –
COCCCc1ccc(Cl)c(CN(C(=O)[C@H]2CNCC[C@@H]2c2ccn(C)c(=O)c2)C2CC2)c1 | 8 nM | – | 25 nM | 29% | 14% | – | –
COCCCc1cc(Br)cc(CN(C(=O)[C@H]2CNCC[C@@H]2c2ccn(C)c(=O)c2)C2CC2)c1 | 1.7 nM | – | 3.5 nM | 45% | 15% | 15% | –
COCCCc1cc(CN(C(=O)[C@H]2CNCC[C@@H]2c2ccn(C)c(=O)c2)C2CC2)c2ccccc2c1 | 0.4 nM | 17000 nM | 1.4 nM | 34% | 4% | 54% | –
COCCCc1cc(CN(C(=O)[C@H]2CNCC[C@@H]2c2cc(=O)n(C)c(C)c2C)C2CC2)cc(OCCOC)c1 | 25 nM | > 29000 nM | 80 nM | 0% | 0% | 41% | –
COCCCn1cc(CN(C(=O)[C@H]2CNCC[C@@H]2c2ccn(C)c(=O)c2)C2CC2)c2c(Cl)cccc21 | 0.12 nM | 23000 nM | 0.64 nM | 19% | – | 48% | 22%
Cn1ccc([C@H]2CCNC[C@@H]2C(=O)N(Cc2cn(Cc3ccc(F)cc3)c3cccc(F)c23)C2CC2)cc1=O | 0.05 nM | 750 nM | 0.48 nM | 70% | – | 16% | 17%
COCCCc1cc(C)c(C)c(CN(C(=O)[C@H]2CNCC[C@@H]2c2ccn(C)c(=O)c2)C2CC2)c1 | 0.6 nM | – | 1 nM | 15% | – | – | 7%
COCCCc1cc(CN(C(=O)[C@H]2CNCC[C@@H]2c2cccnc2)C2CC2)cc(OCCOC)c1 | 45 nM | > 29000 nM | 140 nM | 9% | 61% | 75% | –
CC(=O)NCCc1cc(Cl)c(Cl)c(CN(C(=O)[C@H]2CNCC[C@@H]2c2ccn(C)c(=O)c2)C2CC2)c1 | 4.5 nM | > 29000 nM | 9 nM | 0% | 0% | 97% | –
COCCCc1cc(CN(C(=O)[C@H]2CNCC[C@@H]2c2ccccc2)C2CC2)cc(OCCOC)c1 | 150 nM | 7200 nM | 580 nM | 0% | – | 33% | –
COCCCc1cc(Cl)cc(CN(C(=O)[C@H]2CNCC[C@@H]2c2ccn(C)c(=O)c2)C2CC2)c1 | 3 nM | 7600 nM | 6.5 nM | 1% | – | 23% | 28%
Cn1ccc([C@H]2CCNC[C@@H]2C(=O)N(Cc2cc(CCCC#N)cc(Cl)c2Cl)C2CC2)cc1=O | 4.9 nM | 8400 nM | 10 nM | 20% | 7% | 55% | –
Cn1ccc([C@H]2CCNC[C@@H]2C(=O)N(Cc2cn(Cc3cccc(F)c3)c3cccc(F)c23)C2CC2)cc1=O | 0.06 nM | 1200 nM | 0.63 nM | 39% | – | 18% | 30%
COCCCc1cc(CN(C(=O)[C@H]2CNCC[C@@H]2c2ccn(C)c(=O)c2)C2CC2)c2ncccc2c1 | 0.8 nM | 27000 nM | 2.2 nM | 16% | – | 85% | 2%
COCCCn1cc(CN(C(=O)[C@H]2CNCC[C@@H]2c2ccn(C)c(=O)c2)C2CC2)c2c(F)cccc21 | 0.32 nM | > 29000 nM | 0.87 nM | 0% | – | 41% | 8%
